Measurements collected from several papers.
Lines come from different studies, so protocols differ.
CYP2D6: Cytochrome P450 2D6 (CYP2D6, Homo sapiens, UniProt P10635)

| Structure (SMILES) | target or system | test | test system | conditions | quantity | result |
| --- | --- | --- | --- | --- | --- | --- |
| Nc1nc(N)c2nc(C(=O)NCc3ccccc3)cnc2n1 | CYP2D6 | enzyme activity, inhibitor, luciferase | – | 10 µM | inhibition | 105% |
| COCCc1ccc(OCC(O)CNC(C)C)cc1 (stereo not drawn) | CYP2D6 | – | human, plasma | oral, 100 mg, single dose, healthy volunteers | Cmax | 123 ng/mL |
| Cc1ccc(C(CS(=O)(=O)c2ccccc2)=NNc2nc(-c3ccc(OCCCCOc4ccc(-c5csc(NN=C(CS(=O)(=O)c6ccccc6)c6ccc(C)cc6)n5)cc4)cc3)cs2)cc1 | WM 266-4 | cell growth or viability, MTT | – | 1.6 µg, 48 h | viability | 64.3% |
| C[C@@H]1CCC[C@H](n2cnc(-c3cc(Cl)ccc3-n3cc(Cl)nn3)cc2=O)c2cc(ccn2)-c2c(cnn2C(F)F)NC1=O | – | – | male rabbit, plasma | intravenous, 0.8 mg/kg | Vd | 1.4 L/kg |
| Cc1ccc(C(CS(=O)(=O)c2ccccc2)=NN=C2N=C(c3ccc(Br)cc3)CS2)cc1 | WM 266-4 | cell growth or viability, MTT | – | 1.6 µg, 48 h | viability | 55.1% |
| COC(=O)C1CCN(C(=O)c2ccc(N(CCCO)Cc3cnc4nc(N)nc(N)c4n3)cc2)CC1 | CYP2D6 | enzyme activity, inhibitor, luciferase | – | 10 µM | inhibition | -27.1% |
| CC[C@@H]1CN(C(=O)NCC(F)(F)F)C[C@@H]1c1cnc2cnc3[nH]ccc3n12 | – | – | beagle dog, plasma | oral, 1 mg/kg, single dose | AUC(0-t) | 558 ng·h/mL |
| Cc1ccc(C(CS(=O)(=O)c2ccccc2)=NNC2=NC(=O)C(=NNc3ccc([N+](=O)[O-])cc3)S2)cc1 | WM 266-4 | cell growth or viability, MTT | – | 1.6 µg, 48 h | viability | 50.5% |
| O=C(NCCN1CCCC1)c1cc(-c2ccc(CN3CCOCC3)cc2)nc2ccc(F)cc12 | – | – | male beagle dog, blood | oral, 3 mg/kg | half-life | 20 h |
| CC(C)(C)c1nc(-c2cccc(NS(=O)(=O)c3c(F)cccc3F)c2F)c(-c2ccnc(N)n2)s1 | WM 266-4 | cell growth or viability, MTT | – | 1.6 µg, 48 h | viability | 64.6% |
| COc1cc2c3c(n(CCCN4CCOCC4)c(=O)c2cc1OC)-c1cc2c(cc1C3=O)OCO2 | – | – | male beagle dog, plasma | intravenous, 10 mg/m², infusion | AUC(0-inf) | 383 ng·h/mL |
| Cc1nc(-c2cnc(NC(C)C)n(C)c2=O)ccc1Oc1ccnc(-c2cnn(C)c2)c1 | – | – | male beagle dog, plasma | oral, 10 mg/kg | AUC(0-t) | 19500 ng·h/mL |
